High-throughput results from PubChem BioAssay.
SENP8 block-1: inhibitors of human SENP8 protease; 360,000 compounds, 0.64% hits; recombinant SENP8, Nedd8 substrate fluorescence; AID 602440; inhibition, % at 20 µM; in the data active = inhibition mostly above about 40%, no sharp cut-off; inactive = mostly below about 27%
Target sequence (Q96LD8 whole entry, looked up): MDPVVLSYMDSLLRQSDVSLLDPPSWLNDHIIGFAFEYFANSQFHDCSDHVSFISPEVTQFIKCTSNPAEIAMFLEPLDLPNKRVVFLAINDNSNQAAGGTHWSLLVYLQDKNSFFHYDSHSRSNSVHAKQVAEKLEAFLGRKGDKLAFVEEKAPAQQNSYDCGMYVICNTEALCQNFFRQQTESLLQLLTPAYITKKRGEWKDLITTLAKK
SENP8 block-2: blocks the human protease SENP8 | Q96LD8 | purified SENP8, Z-RLRGG-aminoluciferin cleavage, luminescence | inhibition, % at 10 µM | 330,000 compounds, 1.2% hits | AID 2540; in the data active = inhibition above about 50%
SENP7 inh: SENP7 protease inhibition; Q9BQF6; recombinant SENP7, Z-RLRGG-aminoluciferin luminescence, 40 min; inhibition, % at 5 µM; 330,000 compounds, 1.5% hits; AID 434973;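 active = inhibition above about 50% at the single test dose, limit read from the data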;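 note: plate controls were DMSO with enzyme for no effect and no enzyme buffer wells for full effect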
SENP6 inh: SENP6 protease inhibition; AID 2599; 330,000 compounds, 1.8% hits; Q9GZR1; Recombinant SENP6 catalytic domain, aminoluciferin luminescence; inhibition, % at 10 µM;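 active = inhibition above about 50% at the single tested dose, limit read from the data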;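 note: plate controls were DMSO wells with enzyme for no effect and DMSO wells lacking enzyme for full effect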
SENP1 FRET inh: SENP1 (human) catalytic domain inhibition | inhibition, % at 10 µM | 360,000 compounds, 0.21% hits | AID 624204 | Q9P0U3 | recombinant SENP1 catalytic domain, CyPet-SUMO1-YPet FRET cleavage;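 active = inhibition at least 30% at 10 µM, raw YFP signal under a set limit, fluorescence ratio 0.5 to 1.5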;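 note: 0% = enzyme with DMSO and 100% = no enzyme wells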
Target sequence (Q9P0U3 419-644 limits assumed): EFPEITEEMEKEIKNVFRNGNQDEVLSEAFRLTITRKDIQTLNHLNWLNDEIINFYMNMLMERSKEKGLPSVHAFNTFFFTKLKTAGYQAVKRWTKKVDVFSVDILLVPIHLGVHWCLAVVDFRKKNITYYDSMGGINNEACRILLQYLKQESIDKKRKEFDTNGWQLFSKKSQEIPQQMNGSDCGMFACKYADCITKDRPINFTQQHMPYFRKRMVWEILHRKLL
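Assay system – human recombinant His6-tagged SENP1 catalytic domain enzyme · Input – SENP1 enzyme, 20 pM final · Buffer or medium – Tris pH 8 buffer plus EDTA, NaCl, BME, BSA, NP40, catalase · Schedule – 50 min reaction at room temperature · Technique – FRET read of cyan and yellow fluorescence · Control set – no-enzyme wells low, DMSO-plus-enzyme wells high control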
Active calls of the source: *. Sampled rows, rich in hits. Any-hit rate of the full collection: about 2.5%.

Screening COc1ccc(NS(=O)(=O)c2ccc(NC(=S)NC(=O)c3cccc(F)c3)cc2)nn1 returned SENP8 block-1 16.7, SENP8 block-2 84.5*, SENP7 inh 80.4*, SENP6 inh 92.0* and SENP1 FRET inh 3.2.
N=C(N)c1ccc(Cl)cc1 was read as SENP8 block-1 27.6, SENP8 block-2 -3.6, SENP7 inh -4.6, SENP6 inh -24.2 and SENP1 FRET inh 2.2.
Cc1cccc(-c2cc3c(N=O)c4ccccc4c-3n[nH]2)c1 was read as SENP8 block-1 4.3, SENP8 block-2 10.5, SENP7 inh 99.5*, SENP6 inh 96.2* and SENP1 FRET inh 2.5.
COc1cc(C(=O)N2C(=O)CCC2=O)cc(OC)c1OC was read as SENP8 block-1 12.8, SENP8 block-2 -7.3, SENP7 inh -10.7, SENP6 inh -12.9 and SENP1 FRET inh -2.8.
For CCCC[n+]1ccn(C2=C([O-])c3ccccc3C(=O)/C2=N\S(=O)(=O)c2ccccc2)c1 the results were SENP8 block-1 78.4*, SENP8 block-2 29.2, SENP7 inh 28.4, SENP6 inh 39.2 and SENP1 FRET inh 2.4.
Screening COc1ccc(Cc2c3cc(OC)c(OC)cc3cc[n+]2C)cc1OC returned SENP8 block-1 59.9*, SENP8 block-2 13.7, SENP7 inh -5.8, SENP6 inh 20.3 and SENP1 FRET inh 0.8.
CC(C)[n+]1ccn(C2=C([O-])c3ccccc3C(=O)/C2=N\S(=O)(=O)c2ccccc2)c1 was read as SENP8 block-1 86.1*, SENP8 block-2 16.2, SENP7 inh 16.4, SENP6 inh 42.6 and SENP1 FRET inh -0.1.
Screening CC(=O)NNc1cc(N2CCOCC2)nc(N2CCOCC2)n1 returned SENP8 block-1 -6.7, SENP8 block-2 0.5, SENP7 inh 23.7, SENP6 inh -7.9 and SENP1 FRET inh -83.8.
Screening O=C(CC1Nc2ccccc2NC1=O)c1ccccc1 (stereo unspecified) returned SENP8 block-2 59.0*, SENP7 inh 20.0 and SENP6 inh 72.0*.
O=C(COC(=O)[C@H](Cc1c[nH]c2ccccc12)NC(=O)c1ccc(Cl)cc1)Nc1ccc2c(c1)OCO2 was read as SENP8 block-1 17.6, SENP8 block-2 0.4, SENP7 inh -1.8, SENP6 inh -9.6 and SENP1 FRET inh -1.0.
For Cc1[nH]n(-c2ccccc2)c(=O)c1C(C[N+](=O)[O-])c1ccc(Cl)cc1 (stereo unspecified) the results were SENP8 block-1 45.2*, SENP8 block-2 -3.2, SENP7 inh 22.2, SENP6 inh 23.3 and SENP1 FRET inh 1.1.
Screening CCCCCNc1nc(-c2ccccc2)cs1 returned SENP8 block-2 32.0, SENP7 inh 10.3 and SENP6 inh 63.9*.
For Cc1cc(C)n2nc(C(=O)OCC(=O)NCc3ccc(F)cc3)nc2n1 the results were SENP8 block-1 3.3, SENP8 block-2 5.5, SENP7 inh 11.2, SENP6 inh -4.4 and SENP1 FRET inh -1.4.
Screening COC(=O)/C(N=Nc1cccc(C(F)(F)F)c1)=C(\C)O returned SENP8 block-1 49.1*, SENP8 block-2 -2.7, SENP7 inh 3.4, SENP6 inh -0.2 and SENP1 FRET inh -0.2.
CC1OC(Nc2ccc(N=Nc3ccccc3)cc2)C(O)C(O)C1O (stereo unspecified) was read as SENP8 block-1 15.0, SENP8 block-2 -8.3, SENP7 inh 3.3, SENP6 inh -20.9 and SENP1 FRET inh 1.3.
For O=C(Nc1cccc(Cl)c1)c1cc(N=Nc2ccc([N+](=O)[O-])cc2Cl)ccc1O the results were SENP8 block-1 43.1*, SENP8 block-2 13.7, SENP7 inh 7.4, SENP6 inh -1.4 and SENP1 FRET inh 4.4.
CCOC(=O)N1CCC(Nc2c(-c3ccc(C)c(C)c3)c(=O)c2=O)CC1 was read as SENP8 block-1 47.2*, SENP8 block-2 0.9, SENP7 inh 4.5, SENP6 inh 4.5 and SENP1 FRET inh 1.9.
`C=C(C)C1CC=C(C)/C(=N\NC(=O)CNc2cccc3ccccc23)C1` (stereo unspecified) gave SENP8 block-1 -369.1, SENP8 block-2 42.5, SENP7 inh 12.2, SENP6 inh 59.7* and SENP1 FRET inh -23.4.
`CO/N=C/C(=N\Nc1ccc(OC)cc1)C(=O)c1ccc(OC)cc1` gave SENP8 block-1 51.2*, SENP8 block-2 -0.8, SENP7 inh 0.7, SENP6 inh 0.2 and SENP1 FRET inh 5.9.
`CC1CC(C)CN(S(=O)(=O)c2ccc3oc(=O)ccc3c2)C1` (stereo unspecified) gave SENP8 block-1 5.4, SENP8 block-2 2.6, SENP7 inh 4.3, SENP6 inh 1.8 and SENP1 FRET inh 0.7.
`COc1ccc(CNC(=O)COC(=O)c2cccn2C)cc1` gave SENP8 block-1 18.9, SENP8 block-2 2.6, SENP7 inh -1.8, SENP6 inh 19.1 and SENP1 FRET inh 0.4.
For C=CCN1C(=O)/C(=C\C=C2\N(C)c3ccccc3C2(C)C)SC1=S the results were SENP8 block-1 55.5*, SENP8 block-2 -4.2, SENP7 inh 7.6, SENP6 inh 11.7 and SENP1 FRET inh 79.8.
`Cc1ccc2nc(-c3ccc(NC(=O)CCN4C(=O)c5ccccc5C4=O)cc3)sc2c1` gave SENP8 block-1 -377.2, SENP8 block-2 50.6*, SENP7 inh -3.7, SENP6 inh 74.0* and SENP1 FRET inh -19.4.
For COC1=CC(=O)C(OC)=C(OC)C1=O the results were SENP8 block-1 40.9* and SENP1 FRET inh -24.2.
`COc1cc(N=Nc2ccc(Br)cc2)cc(C=O)c1O` gave SENP8 block-1 44.0* and SENP1 FRET inh 9.5.
Cc1oc2c(c1C(=O)c1ccc(Cl)cc1)C(=O)C(=O)c1ccccc1-2 was read as SENP8 block-1 113.4* and SENP1 FRET inh 8.1.
Screening Oc1ccc(-c2csc(Nc3ncccn3)n2)cc1 returned SENP8 block-1 9.6, SENP8 block-2 55.8*, SENP7 inh 71.8*, SENP6 inh 36.7 and SENP1 FRET inh 1.8.
For COC(=O)c1ccc(OC(=O)CN2C(=O)c3ccccc3C2=O)cc1 the results were SENP8 block-1 15.4, SENP8 block-2 -11.7, SENP7 inh -3.8, SENP6 inh -1.7 and SENP1 FRET inh 1.3.
For COc1ccc(/C=C2/C(=O)N(c3nc4ccccc4s3)N=C2CSc2ccc(Cl)cc2)cc1 the results were SENP8 block-1 40.0*, SENP8 block-2 1.6, SENP7 inh 3.9, SENP6 inh 0.9 and SENP1 FRET inh -2.6.
CCOC(=O)Nc1ccc2c(COC(=O)C(NS(=O)(=O)c3ccc(Cl)cc3)C(C)O)cc(=O)oc2c1 (stereo unspecified) was read as SENP8 block-1 inactive, SENP8 block-2 -20.8, SENP7 inh -2.9, SENP6 inh -2.3 and SENP1 FRET inh -8.1.
For CC(=O)c1ccc2c(c1)C1C=CCC1C(c1ccncc1)N2 (stereo unspecified) the results were SENP8 block-1 16.3, SENP8 block-2 6.9, SENP7 inh 17.8, SENP6 inh 36.8 and SENP1 FRET inh 37.6*.
Screening O=C(NCCNC(=O)c1ccccc1Br)c1cccnc1 returned SENP8 block-1 12.3, SENP8 block-2 6.0, SENP7 inh -2.1, SENP6 inh -0.5 and SENP1 FRET inh -1.6.
